Columns and labels:
[1] = biological target: Epidermal growth factor receptor and ErbB2 (HER1 and HER2) (Homo sapiens, UniProt P04626+P00533); assay: Inhibition of EGF-stimulated human umbilical vein endothelial cell proliferation; assay type: functional, cell-based
Procedure, shortened: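 Primary HUVECs (passage ≤3) seeded 2 × 10^3/well on collagen IV in minimal medium, 1% heat-inactivated FBS, 24 h; compound dilutions added with EGF 5 ng/mL; 48 h later 3H-thymidine 0.5 µCi, further 24 h. IC50 = concentration giving 50% less tritium incorporation than untreated EGF-stimulated cells, from dose-response curves.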

[2] = biological target: Vascular endothelial growth factor receptor (Homo sapiens, UniProt P17948+P35916+P35968); assay: Inhibition of VEGF-stimulated human umbilical vein endothelial cell proliferation; assay type: functional, cell-based
Procedure, shortened: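 HUVECs under passage 3, plated 2 × 10^3/well in minimal medium with 1% heat-inactivated FBS on collagen IV; after 24 h, VEGF 80 ng/mL and serial compound dilutions; 3H-thymidine pulse (0.5 µCi) at 48 h for 24 h. IC50 as concentration halving thymidine uptake relative to untreated VEGF-stimulated cells.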

[3] = biological target: Vascular endothelial growth factor receptor 2 (Homo sapiens, UniProt P35968); assay: In vitro inhibition of Vascular endothelial growth factor receptor 2
Sequence of Vascular endothelial growth factor receptor 2 (P35968 whole entry): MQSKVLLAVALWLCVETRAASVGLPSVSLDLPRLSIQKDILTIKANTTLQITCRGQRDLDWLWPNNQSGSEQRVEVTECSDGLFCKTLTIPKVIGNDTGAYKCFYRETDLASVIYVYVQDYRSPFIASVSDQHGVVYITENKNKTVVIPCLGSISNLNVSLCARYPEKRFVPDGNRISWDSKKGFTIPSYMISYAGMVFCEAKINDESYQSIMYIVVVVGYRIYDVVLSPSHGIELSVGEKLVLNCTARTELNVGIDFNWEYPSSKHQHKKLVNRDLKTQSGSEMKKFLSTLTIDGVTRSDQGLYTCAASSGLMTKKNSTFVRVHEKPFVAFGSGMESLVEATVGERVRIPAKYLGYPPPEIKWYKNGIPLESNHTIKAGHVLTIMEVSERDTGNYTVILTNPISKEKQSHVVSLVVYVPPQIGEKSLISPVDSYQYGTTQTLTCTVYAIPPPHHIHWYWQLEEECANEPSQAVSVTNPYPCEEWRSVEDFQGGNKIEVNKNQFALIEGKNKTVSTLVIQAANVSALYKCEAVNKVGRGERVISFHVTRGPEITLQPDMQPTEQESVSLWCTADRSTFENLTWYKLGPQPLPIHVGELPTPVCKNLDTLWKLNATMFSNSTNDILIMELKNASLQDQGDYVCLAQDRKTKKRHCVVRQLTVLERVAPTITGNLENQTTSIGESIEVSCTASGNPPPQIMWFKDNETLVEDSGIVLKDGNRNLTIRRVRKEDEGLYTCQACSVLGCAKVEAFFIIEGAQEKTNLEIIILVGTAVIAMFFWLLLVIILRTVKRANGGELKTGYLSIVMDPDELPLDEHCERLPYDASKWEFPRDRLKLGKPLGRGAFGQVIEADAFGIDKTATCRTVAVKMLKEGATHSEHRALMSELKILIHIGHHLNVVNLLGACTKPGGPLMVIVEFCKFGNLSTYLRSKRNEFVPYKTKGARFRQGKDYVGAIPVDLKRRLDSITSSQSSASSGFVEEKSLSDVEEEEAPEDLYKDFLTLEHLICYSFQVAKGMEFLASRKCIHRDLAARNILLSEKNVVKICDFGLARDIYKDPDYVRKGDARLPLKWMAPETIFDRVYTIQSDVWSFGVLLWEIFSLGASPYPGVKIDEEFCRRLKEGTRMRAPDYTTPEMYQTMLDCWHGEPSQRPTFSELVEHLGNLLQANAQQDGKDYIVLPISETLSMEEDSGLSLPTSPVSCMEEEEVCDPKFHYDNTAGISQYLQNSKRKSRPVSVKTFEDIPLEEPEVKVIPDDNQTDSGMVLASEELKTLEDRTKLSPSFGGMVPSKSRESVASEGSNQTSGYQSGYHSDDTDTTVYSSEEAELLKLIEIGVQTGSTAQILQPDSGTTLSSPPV

[4] = Compound was tested for its inhibitory effect on the proliferation of the colon adenocarcinoma cell line DiFi; details: Homo sapiens
[5] = biological target: Epidermal growth factor receptor (Homo sapiens, UniProt P00533); assay: In vitro inhibition of Epidermal growth factor receptor
Sequence of Epidermal growth factor receptor (P00533 whole entry): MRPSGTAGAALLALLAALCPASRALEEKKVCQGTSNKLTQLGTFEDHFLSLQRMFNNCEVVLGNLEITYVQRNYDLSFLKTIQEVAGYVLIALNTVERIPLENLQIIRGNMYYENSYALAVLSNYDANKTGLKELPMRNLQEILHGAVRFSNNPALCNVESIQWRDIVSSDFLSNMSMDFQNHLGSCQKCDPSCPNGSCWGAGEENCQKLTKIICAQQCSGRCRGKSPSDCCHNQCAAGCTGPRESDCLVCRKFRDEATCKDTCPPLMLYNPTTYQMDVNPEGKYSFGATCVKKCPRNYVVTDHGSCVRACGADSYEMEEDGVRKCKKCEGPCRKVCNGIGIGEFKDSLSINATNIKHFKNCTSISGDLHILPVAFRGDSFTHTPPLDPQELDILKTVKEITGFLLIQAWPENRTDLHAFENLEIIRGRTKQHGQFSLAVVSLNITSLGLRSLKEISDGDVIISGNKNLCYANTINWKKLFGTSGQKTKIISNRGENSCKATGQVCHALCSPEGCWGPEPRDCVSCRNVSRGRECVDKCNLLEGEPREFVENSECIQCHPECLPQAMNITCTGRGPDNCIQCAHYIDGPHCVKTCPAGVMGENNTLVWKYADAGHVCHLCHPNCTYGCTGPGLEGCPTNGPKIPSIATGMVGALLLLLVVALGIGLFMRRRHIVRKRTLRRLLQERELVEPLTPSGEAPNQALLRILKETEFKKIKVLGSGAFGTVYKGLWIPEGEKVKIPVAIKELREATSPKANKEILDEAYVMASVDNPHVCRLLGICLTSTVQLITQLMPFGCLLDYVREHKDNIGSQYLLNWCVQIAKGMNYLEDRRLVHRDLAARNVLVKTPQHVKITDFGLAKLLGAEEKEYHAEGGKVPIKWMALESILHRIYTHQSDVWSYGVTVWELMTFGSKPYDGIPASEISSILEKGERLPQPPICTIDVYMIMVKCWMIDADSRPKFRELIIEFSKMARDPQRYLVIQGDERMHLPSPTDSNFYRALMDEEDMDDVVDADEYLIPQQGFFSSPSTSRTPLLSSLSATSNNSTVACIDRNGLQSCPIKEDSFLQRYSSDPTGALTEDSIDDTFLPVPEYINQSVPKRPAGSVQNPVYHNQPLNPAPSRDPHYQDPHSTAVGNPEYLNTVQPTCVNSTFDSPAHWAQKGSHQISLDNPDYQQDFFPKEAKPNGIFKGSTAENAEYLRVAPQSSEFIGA

| SMILES | IC50 [1] [µM] | IC50 [2] [µM] | IC50 [3] [µM] | IC50 [5] [µM] | IC50 [4] [µM] |
| --- | --- | --- | --- | --- | --- |
| Cc1cc2c(Nc3ccc(C)c(O)c3)ncnn2c1 | 0.644 | 0.213 | 0.4 | 0.65 | > 10 |
| Cc1ccc(Nc2ncnn3cccc23)cc1O | – | 0.36 | 1.44 | 0.51 | 10 |
| Cc1ccc(Nc2ncnn3c(C)ccc23)cc1O | 0.101 | 0.477 | > 10 | 29.4 | > 10 |
| Cc1cc2c(Nc3ccc(F)c(Cl)c3)ncnn2c1 | 0.509 | > 2.5 | > 2 | 0.15 | 1.6 |

More lines, main results first:

| IC50 [1] [µM] | IC50 [2] [µM] | IC50 [3] [µM] | IC50 [5] [µM] | SMILES | IC50 [4] [µM] |
| --- | --- | --- | --- | --- | --- |
| 0.27 | 0.098 | 0.06 | 0.34 | Cc1ccc(Nc2ncnn3ccc(C)c23)cc1O | > 10 |
| 0.345 | > 2.5 | > 10 | 0.11 | Fc1ccc(Nc2ncnn3cccc23)cc1Cl | 1.84 |
| 0.602 | > 2.5 | > 10 | 0.1 | Cc1ccn2ncnc(Nc3ccc(F)c(Cl)c3)c12 | 3.06 |
| – | 0.31 | 0.02 | 0.2 | Cc1ccc(Nc2ncnn3cc(C)c(C)c23)cc1O | > 10 |
| > 2.5 | > 2.5 | > 2 | 3.25 | Cc1ccc2c(Nc3ccc(F)c(Cl)c3)ncnn12 | > 10 |

— ChEMBL document CHEMBL1138664, “Discovery of the pyrrolo[2,1-f][1,2,4]triazine nucleus as a new kinase inhibitor template” (J Med Chem, 2004)
